Key:
[1] = DLS size, PDI and zeta potential of nanoparticles; format: physicochemical; settings: without dBET6
RAW264.7 cells = assay: MTT cytotoxicity on RAW264.7 cells; format: cell-based; settings: for cytotoxicity in RAW 264.7 cells: without laser
Method in brief: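 RAW264.7 cells seeded at 5 × 10^3/well, grown 24 h, then exposed to preparations across a concentration series. After 4 h, only the laser groups were irradiated (650 nm); all cells were incubated a further 20 h, and viability was read by MTT.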

human MMP-2 = biological target: T1, human MMP-2 (Homo sapiens, UniProt P08253); assay: MMP-2 responsiveness; format: biochemical; settings: human MMP-2, 4 and 24 h, 37 °C, MALDI-TOF-MS
T1 sequence (P08253 110-660): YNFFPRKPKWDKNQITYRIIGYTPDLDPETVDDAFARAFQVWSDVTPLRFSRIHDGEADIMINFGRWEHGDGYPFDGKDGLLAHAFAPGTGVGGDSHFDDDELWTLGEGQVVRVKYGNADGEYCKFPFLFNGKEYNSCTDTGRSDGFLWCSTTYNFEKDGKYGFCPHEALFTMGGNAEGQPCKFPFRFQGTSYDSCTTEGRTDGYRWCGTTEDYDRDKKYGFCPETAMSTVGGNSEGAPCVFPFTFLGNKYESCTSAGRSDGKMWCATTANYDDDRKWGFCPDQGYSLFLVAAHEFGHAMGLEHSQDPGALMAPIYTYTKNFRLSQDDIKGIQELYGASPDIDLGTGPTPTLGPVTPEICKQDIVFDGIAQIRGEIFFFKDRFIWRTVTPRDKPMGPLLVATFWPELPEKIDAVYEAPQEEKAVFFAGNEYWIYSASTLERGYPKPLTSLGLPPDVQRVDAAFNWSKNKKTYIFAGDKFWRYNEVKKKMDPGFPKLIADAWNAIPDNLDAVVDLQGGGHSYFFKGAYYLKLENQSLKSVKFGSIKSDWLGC

4T1 cells [2] = assay: Cellular uptake by flow cytometry and fluorescence microscopy; format: cell-based, murine; settings: flow cytometry, Ce6 5 μg/mL
Method in brief: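 4T1 cells (1 × 10^5/well) grown to 80% confluency, exposed to formulations in serum-free 1640 medium at equal Ce6 (5 μg/mL) for 1, 4 or 12 h, then analysed by flow cytometry (n = 3). For microscopy, cells (2 × 10^5/well) on coverslips grown 36 h to 60% confluency, treated likewise, washed with cold PBS, fixed, DAPI-stained (1 μg/ml, 5 min) and imaged.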

4T1 cells [3] = assay: Wound healing assay; format: cell-based, murine; settings: 24 h, cell motility = 1 - wound area at 24 h/wound area at 0 h
Method in brief: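 4T1 monolayers in 12-well plates at 80% confluency were scratched with a 10 μL tip and washed three times with cold PBS, then treated with formulations. Laser groups were irradiated after 4 h. At 24 h, cells were fixed, stained with 0.1% crystal violet, and the scratched area imaged by inverted microscope.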

[4] = tested on: BALB/c nude mice bearing primary tumors of breast cancer; assay: Biodistribution after intravenous injection; format: in vivo; settings: 24 h post intravenous injection, ex vivo
Method in brief: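 Tumour-bearing BALB/c nude mice, tumours about 200 mm3 roughly 14 days after cell injection, randomised into four groups (n = 4). Ce6-labelled formulations were given intravenously and imaged on IVIS at 1, 2, 4, 8, 12 and 24 h. At 24 h animals were sacrificed; tumours and major organs were imaged ex vivo, fluorescence semi-quantified, then fixed and frozen-sectioned for imaging.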

[5] = tested on: BALB/c nude mice bearing breast cancer; assay: Tumor retention after intra-tumoral injection; format: in vivo; settings: 48 h post intra-tumoral injection, ex vivo
Method in brief: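 Breast-tumour-bearing BALB/c nude mice received formulations intratumorally. IVIS fluorescence imaging at 5 min and 4, 8, 12, 24, 36 and 48 h post-injection. Tumours and major organs were imaged ex vivo, then fixed, dehydrated and frozen-sectioned for fluorescence imaging.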

[6] = tested on: mice bearing 4T1-Luc brain-metastatic tumor; assay: Brain accumulation in brain-metastasis model; settings: ex vivo, 8 h post intravenous injection
Method in brief: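 Brain-metastasis model: 4T1-Luc cells (5 × 10^3) implanted stereotactically into right hippocampus. After 10 days, grouped by bioluminescence intensity (n = 4). Formulations given intravenously; IVIS fluorescence imaging at 1, 2, 4 and 8 h. At 8 h, mice sacrificed; brains and major organs imaged ex vivo for fluorescence.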

Ce6-PEG3400-DSPE [CPD]
size of self-assembled nanoparticles [1]: around 90 nm | cytotoxicity in RAW 264.7 cells (RAW264.7 cells): negligible cytotoxicity

Ce6-FFRFKGPGLLAGC-PEG-DSPE [CFPD]
size of self-assembled nanoparticles [1]: around 90 nm | molecular mass change after incubation with MMP-2 (human MMP-2): no significant change in molecular mass | fluorescence signal relative to free Ce6 (cellular uptake) (4T1 cells [2]; 1 h): 5.71 fold | fluorescence signal relative to free Ce6 (cellular uptake) (4T1 cells [2]; 4 h): 3.73 fold | fluorescence signal relative to free Ce6 (cellular uptake) (4T1 cells [2]; 12 h): 3.10 fold | cytotoxicity in RAW 264.7 cells (RAW264.7 cells): negligible cytotoxicity

Cc1sc2c(c1C)C(c1ccc(Cl)cc1)=N[C@@H](CC(=O)NCCCCCCCCNC(=O)COc1cccc3c1C(=O)N(C1CCC(=O)NC1=O)C3=O)c1nnc(C)n1-2 (stereo partly shown) [dBET6, reference compound]
influence on cell viability of RAW264.7 cells (RAW264.7 cells; dBET6 0.25 μg/mL): no influence on cell viability

Ce6-FFRFKGPLGLAGC-PEG-DSPE [CFMPD]
size of self-assembled nanoparticles [1]: around 90 nm | molecular mass change after incubation with MMP-2 (human MMP-2): distinct new peaks belonging to the post-enzymatic fragmentation | fluorescence signal relative to free Ce6 (cellular uptake) (4T1 cells [2]; 1 h): 6.53 fold | fluorescence signal relative to free Ce6 (cellular uptake) (4T1 cells [2]; 4 h): 4.13 fold | fluorescence signal relative to free Ce6 (cellular uptake) (4T1 cells [2]; 12 h): 3.64 fold | cytotoxicity in RAW 264.7 cells (RAW264.7 cells): negligible cytotoxicity | cell mobility (wound healing) (4T1 cells [3]): 37.0% | tumor fluorescent signal, fold higher than CFPD [4]: 1.22 fold | tumor fluorescent signal, fold higher than CPD [4]: 1.71 fold | tumor fluorescence intensity, fold stronger than CFPD [5]: 1.72 fold | brain fluorescence, fold stronger than CFPD [6]: 1.46 fold | brain fluorescence, fold stronger than CPD [6]: 2.04 fold | brain fluorescence, fold stronger than Ce6 [6]: 2.43 fold

From publication PMC11607387 (Nature Communications, 2024)
